CHOP UPR activ = apoptotic UPR (CHOP) activation; CHO-CHOP luciferase reporter, luminescence; percent of tunicamycin response over DMSO baseline; activation, % at 10 µM; 0.34% of 330,000 active;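 active = at 10 µM dose, activation of 40% or more, normalized to positive control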
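measured by = luciferase luminescence | assay system = CHO-CHOP cells, stable luciferase reporter of PERK-eIF2a-CHOP signalling | amount = 500 reporter cells seeded per well | timing = 6 h compound exposure at 37 °C after overnight seeding | controls = positive tunicamycin 10 µg/mL, negative DMSO alone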
XBP1 UPR activ = activators of adaptive arm of unfolded protein response (XBP1) | CHO-XBP1 luciferase reporter, IRE1-XBP1 UPR activation, luminescence; percent of tunicamycin response, DMSO as zero | activation, % at 20 µM | 0.33% of 330,000 active | AID 463104;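 active = versus positive control, 20 µM dose yields 30% or more activation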
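Assay system: CHO-XBP1 luciferase reporter cells; Schedule: 6 h treatment, 37 °C; Detection: glow luminescence from Steady-Glo reagent; Benchmarks: high control tunicamycin 10 µg/mL final, low control DMSO vehicle only.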
CHOP inhibitor = inhibitors of CHOP induction in ER stress response; inhibition, % at 10 µM; CHO-K1 CHOP-promoter luciferase, tunicamycin-induced, 15-18 h; AID 2732; 3.8% of 220,000 active;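 active = compounds that reduced the stress-induced luciferase reporter signal by more than about 70% of percent inhibition, limit read from the data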
A1 inh = inhibitors of the anti-apoptotic protein A1, read as caspase activation. 0.066% of 330,000 active. MEF A1-2A-BIM cells, Caspase-Glo 3/7 luminescence, 3 h; percent of clofoctol response, vehicle zero. caspase activation, % (no concentration beside the values);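 active = over half of replicate activation scores above 10%, or exactly half above 10 with the replicate mean above 10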
CHOP confirm = confirmation of CHOP induction inhibitors. shares compounds with CHOP inhibitor. inhibition, % at 10 µM. 45% of 2,100 active. CHO-CHOP promoter luciferase reporter, tunicamycin-induced, luminescence;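 active = mean of three repeat readings of reporter signal inhibition above a set limit, cut at about 70% in these data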
Large screens that a line does not name were inactive (follow-up assays come after a bar, where shown); ! = a repeat was not active. This is one part of a sample in which hits are shown more often than they occur.

COc1cccc(CN(C)C(=O)c2ccccc2Sc2ccccc2C#N)c1OC	none (no result: CHOP inhibitor)
Cc1ccccc1OCC(=O)NNC(=O)c1ccc(-c2ccccc2)cc1	CHOP inhibitor 105 | CHOP confirm inactive
Cc1cc(C)n(-c2nnc(NCc3ccc(Cl)cc3)nn2)n1	none
COc1ccc(C2=C(CN(C)C)C(c3ccccc3)c3ccccc3O2)cc1 (stereo not given)	CHOP inhibitor 104! | CHOP confirm inactive
CCCc1nc(SCC(=O)Nc2ccccc2)c2c(=O)n(C)c(=O)n(C)c2n1	CHOP inhibitor 99 | CHOP confirm inactive
c1csc(C2Nc3cccc4cccc(c34)N2)c1	CHOP inhibitor 97 | CHOP confirm inactive
COc1cc(CN2CCCC(N3CCN(c4ccccc4C)CC3)C2)ccc1O (stereo not given)	none (no result: CHOP inhibitor)
O=C(Nc1ccccc1NC(=O)NC1CCCCC1)NC1CCCCC1	CHOP inhibitor 104 (no result: A1 inh) | CHOP confirm 114
Cc1cc(C)c2nc(C(F)(F)F)c(C#N)c(N)c2c1	CHOP inhibitor 106 | CHOP confirm 116
COc1ccccc1CN(Cc1nc2ccccc2c(=O)[nH]1)S(=O)(=O)c1ccc2ccccc2c1	none
O=S1(=O)[C@H]2C[C@H](CO)O[C@@]2(CO)CN1Cc1ccc(-c2ccc(F)cc2)cc1	none (no result: CHOP inhibitor, A1 inh)
CN(CC(=O)Nc1cccc(F)c1)C(=O)/C=C/c1ccc2ccccc2n1	none (no result: CHOP inhibitor)
CSc1cccc(NC(=O)COc2cccc3ccccc23)c1	CHOP inhibitor 106 | CHOP confirm inactive
CCOC(=O)C1=C(Cc2ccc(C)cc2)C(=O)c2ccccc2C1=O	CHOP UPR activ 97, CHOP inhibitor 104 | CHOP confirm inactive
CCCC(=O)NC(NC(=S)Nc1ccc(N=Nc2ccccc2)cc1)C(Cl)(Cl)Cl (stereo not given)	CHOP inhibitor 100 | CHOP confirm 83
O=C1C2=C(NC(=S)NC2c2ccc(Cl)cc2)NC(c2ccc(Cl)cc2)N1c1ccc(Cl)cc1 (stereo not given)	CHOP inhibitor 98 | CHOP confirm inactive
C=CCn1c(SCC(=O)Nc2cc(C)on2)nc2sc3c(c2c1=O)CCCC3	none
O=C(NCCOc1ccccc1)c1ccccc1Cl	none (no result: CHOP inhibitor)
CC(C)c1ccc2c(c1)C1(NN=C(c3ccccc3)S1)C(=O)N2 (stereo not given)	CHOP inhibitor 105 | CHOP confirm 106
CC[C@]12c3[nH]c4ccc(Cl)cc4c3CCN1C(=O)[C@@H](CC(=O)NCCc1ccccn1)C[C@@H]2C(=O)N1CCN(C(=O)c2ccco2)CC1	none (no result: CHOP inhibitor, A1 inh)
CCOC(=O)c1c(C)[nH]c(C)c1C(=O)COC(=O)[C@@H](NC(=O)c1ccco1)C(C)C	none (no result: CHOP inhibitor)
Cc1cc(C)c2c(c1)/C(=C/C(=O)c1ccc(Br)s1)C(=O)N2	CHOP inhibitor 110 | CHOP confirm inactive
CN(CC(=O)Nc1c(Cl)cccc1Cl)C(=O)c1cccc(-n2cccc2)c1	none (no result: CHOP inhibitor)
CC1CCN(S(=O)(=O)c2ccc(NC(=O)Cn3nnc(-c4ccccc4)n3)cc2)CC1	none
Cc1ccc(NCC(=O)N/N=C\C(Br)=C\c2ccccc2)cc1	CHOP inhibitor 110 | CHOP confirm inactive
Cc1cc(C2=NNC(=NC3CC3)SC2)c(C)n1-c1ccccc1	CHOP inhibitor 106 (no result: CHOP UPR activ, XBP1 UPR activ, A1 inh) | CHOP confirm 121
COc1ccc(C(=O)NNC(=O)c2ccccn2)cc1	CHOP inhibitor 104 | CHOP confirm 124
O=C(N/N=C/c1ccc([N+](=O)[O-])o1)C1CCCC1	none (no result: CHOP inhibitor)
CCOC(=O)C(C(=O)Nc1cccc(C)n1)C1CCCCC1 (stereo not given)	none
O=C(NC1CCCc2ccccc21)c1c(F)cccc1Cl (stereo not given)	none (no result: CHOP inhibitor)
CCOC(=O)/C(C#N)=C1/C=C(C)NC(c2ccccc2O)=N1	none
CCOC(=O)C1=C(O)/C(=C\c2ccc(CNC(=O)C(=O)Nc3ccc(C)c(C)c3)o2)N=C1C	CHOP inhibitor 109 (no result: CHOP UPR activ, XBP1 UPR activ, A1 inh) | CHOP confirm inactive
COc1ccc(C(C[N+](=O)[O-])C2(c3ccc(OC)c(OC)c3)C(=O)c3ccccc3C2=O)cc1 (stereo not given)	CHOP inhibitor 104 (no result: CHOP UPR activ, XBP1 UPR activ) | CHOP confirm inactive
C=C(C)c1cc2c(ccc3ccc(=O)oc32)o1	none (no result: CHOP inhibitor, A1 inh)
O=C(Cc1cccc2ccccc12)NC(NC(=S)Nc1ccccc1Cl)C(Cl)(Cl)Cl (stereo not given)	CHOP inhibitor 104 | CHOP confirm inactive
COC(=O)CN1C(=S)N(Cc2ccccc2)C(=O)C1CC(=O)Nc1ccc(Br)cc1 (stereo not given)	CHOP inhibitor 102 | CHOP confirm 98
Cc1cccc(Cl)c1OCCCn1ccnc1	none (no result: CHOP inhibitor)
CCC(=O)NC(c1ccc(C)cc1)c1ccc2cccnc2c1O (stereo not given)	none (no result: CHOP inhibitor)
CCCCCCCCCCCCCCCC[n+]1cccc(C(=O)N(CC)CC)c1	CHOP inhibitor 108 | CHOP confirm 115
O=C(Nc1nc(-c2cccs2)cs1)c1ccc(Cl)s1	none
O=C(COc1ccc(Cl)cc1Cl)NCCC1=CCCCC1	CHOP inhibitor 107 | CHOP confirm 115
CC(C)=NNc1nc2sc3c(c2c(=O)[nH]1)CC(C)(C)OC3	none
CN(C)/C=C1\C(=O)ON=C1c1ccccc1	none
CC(Sc1nnc(Nc2ccccc2F)s1)C(=O)NC1CC1 (stereo not given)	none (no result: CHOP inhibitor)
CC1=Nn2c(nnc2-c2cc(-c3ccccc3)n[nH]2)SC1	none
COc1cccc(C2C3=C(N=C4SCC(=O)N42)c2ccccc2CC3)c1OC (stereo not given)	none
O=[N+]([O-])c1ccccc1C1Nc2cccc3cccc(c23)N1	CHOP inhibitor 106 | CHOP confirm inactive
Cc1cc(Cl)ccc1OCC(=O)Nc1ccccc1CO	none
O=C(CCl)Nc1ccc(N=Nc2ccccc2)cc1	CHOP inhibitor 103 (no result: CHOP UPR activ, XBP1 UPR activ, A1 inh) | CHOP confirm inactive
CSc1nsc(SCC(=O)Nc2ccc(F)cc2F)n1	none (no result: CHOP inhibitor)
Cc1ccc(NC(=O)c2cc3ccccc3oc2=O)cc1S(=O)(=O)N(C)C	CHOP inhibitor 102 | CHOP confirm 110
O=C(CSC1=NS(=O)(=O)c2ccccc21)Nc1ccccc1	CHOP inhibitor 106 | CHOP confirm inactive
CC1CN(C(=O)c2ccccc2NS(=O)(=O)c2ccc(Cl)cc2)CC(C)O1 (stereo not given)	none (no result: CHOP inhibitor)
OCC1(Cc2cccc(Cl)c2)CCCN(Cc2ccc(F)c(F)c2)C1 (stereo not given)	none (no result: CHOP inhibitor)
Cc1ccn2cc(-c3cc4ccccc4oc3=O)nc2c1	CHOP inhibitor 105 (no result: CHOP UPR activ, XBP1 UPR activ, A1 inh) | CHOP confirm 88
CCOc1ccc(-c2nc(CSCC(=O)NCc3ccco3)c(C)o2)cc1	CHOP inhibitor 106 | CHOP confirm 118
CCOC(=O)c1cc2c(ccn2C)n1CC(=O)N1CCN(c2ccc(F)cc2)CC1	none
Cc1ccc2[nH]c(=O)c(C3C(C#N)=C(N)Oc4c3ccc3cccnc43)cc2c1 (stereo not given)	CHOP inhibitor 97 | CHOP confirm inactive
COCCNC(=O)Cn1ccc2cc(S(=O)(=O)N3CCCCC3)ccc21	none (no result: CHOP inhibitor)
CCC(CC)c1nnc(NC(=O)c2c(C)nn(Cc3ccccc3Cl)c2C)s1	CHOP inhibitor 105 | CHOP confirm 90
COc1ccc(-c2cc(C(F)F)n3ncc(C(=O)N4CCCCC4)c3n2)cc1	none
